ChEMBL document CHEMBL3044867, “Antifungal activity of glyceollins isolated from soybean elicited with Aspergillus sojae” (2010)
Values after ≈ are worked out from the molar mass of the structure shown.

Tests used:
Phytophthora capsici [1] = assay: Inhibition of spore germination of Phytophthora capsici KACC 40157 at 100 ug/mL; format: functional
Fusarium oxysporum [2] = assay: Antifungal activity against Fusarium oxysporum KACC 41083 measured 2 to 4 days post dose by two-fold dilution method; format: functional
In short: (§1)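 Two-fold dilution MIC in potato dextrose broth tubes. The DMSO-dissolved sample was serially diluted to final 10, 25, 50, 100, 250, 500 and 750 μg/mL, then inoculated with 10 μL spore suspension (1 × 10^8 spores/mL, from 10-day cultures). Tubes were incubated 2-4 days at 28 C; the control tube held spores only. MIC was the lowest concentration with no visible growth.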

Botrytis cinerea [3] = assay: Antifungal activity against Botryotinia fuckeliana KACC 40573 assessed as inhibition of radial growth at 0.6 mg/disk incubated for 4 to 6 days by disk diffusion method; format: functional
In short: (§2)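 Disk diffusion on PDA in 9 cm dishes. Sample in DMSO at 40 mg/mL; paper disks loaded with 5 or 15 μL, dried, and set equidistantly. A 6 mm agar plug of the pathogen was placed upside down in the centre. Plates were incubated at 25 C for 4-6 days, until solvent-control growth reached the edge. % inhibition = radial growth versus control; triplicate plates; mean ± SD of three experiments.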

Sclerotinia sclerotiorum [4] = assay: Antifungal activity against Sclerotinia sclerotiorum KACC 41065 assessed as inhibition of radial growth at 0.6 mg/disk incubated for 4 to 6 days by disk diffusion method; format: functional; in short: as §2
Phytophthora capsici [5] = assay: Inhibition of spore germination of Phytophthora capsici KACC 40157 at 25 ug/mL measured 4 hr post dose; format: functional; settings: KACC 40157, 4 h
Fusarium oxysporum [6] = assay: Antifungal activity against Fusarium oxysporum KACC 41083 assessed as inhibition of radial growth at 0.2 mg/disk incubated for 4 to 6 days by disk diffusion method; format: functional; in short: as §2
Sclerotinia sclerotiorum [7] = assay: Antifungal activity against Sclerotinia sclerotiorum KACC 41065 assessed as inhibition of radial growth at 0.2 mg/disk incubated for 4 to 6 days by disk diffusion method; format: functional; in short: as §2
Phytophthora capsici [8] = assay: Inhibition of spore germination of Phytophthora capsici KACC 40157 at 25 to 100 ug/mL; format: functional, organism-based; settings: TDE = time-dependent effect
Fusarium oxysporum [9] = assay: Inhibition of spore germination of Fusarium oxysporum KACC 41083 at 100 to 500 ug/mL; format: functional
In short: (§3)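 Glyceollins were tested at 10, 25, 50, 100, 250 and 500 μg/mL against a 1% DMSO control, with spore suspension at 1.0 × 10^8 spores/mL. 100 μL aliquots went on glass slides in triplicate and were kept in a moist chamber at 25 C for 24 h. Slides were fixed in lactophenol-cotton blue, about 200 spores were counted for germ tubes, and germination was expressed relative to control.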

Phytophthora capsici [10] = assay: Inhibition of spore germination of Phytophthora capsici KACC 40157; format: functional, organism-based; in short: as §3
Botrytis cinerea [11] = assay: Inhibition of spore germination of Botryotinia fuckeliana KACC 40573; format: functional, organism-based; in short: as §3
Phytophthora capsici [12] = assay: Antifungal activity against Phytophthora capsici KACC 40157 assessed as inhibition of radial growth at 0.2 mg/disk incubated for 4 to 6 days by disk diffusion method; format: functional; in short: as §2
Sclerotinia sclerotiorum [13] = assay: Antifungal activity against Sclerotinia sclerotiorum KACC 41065 measured 2 to 4 days post dose by two-fold dilution method; format: functional; in short: as §1
Phytophthora capsici [14] = assay: Antifungal activity against Phytophthora capsici KACC 40157 assessed as inhibition of radial growth at 0.6 mg/disk incubated for 4 to 6 days by disk diffusion method; format: functional; in short: as §2
Botrytis cinerea [15] = assay: Antifungal activity against Botryotinia fuckeliana KACC 40573 assessed as inhibition of radial growth at 0.2 mg/disk incubated for 4 to 6 days by disk diffusion method; format: functional; in short: as §2
Phytophthora capsici [16] = assay: Inhibition of spore germination of Phytophthora capsici KACC 40157 at 100 ug/mL measured 3 hr post dose; format: functional; settings: KACC 40157, 3 h
Sclerotinia sclerotiorum [17] = assay: Inhibition of spore germination of Sclerotinia sclerotiorum KACC 41065 at 500 ug/mL; format: functional; in short: as §3
Fusarium oxysporum [18] = assay: Inhibition of spore germination of Fusarium oxysporum KACC 41083; format: functional, organism-based; in short: as §3
Sclerotinia sclerotiorum [19] = assay: Inhibition of spore germination of Sclerotinia sclerotiorum KACC 41065; format: functional, organism-based; in short: as §3
Phytophthora capsici [20] = assay: Antifungal activity against Phytophthora capsici KACC 40157 measured 2 to 4 days post dose by two fold dilution method; format: functional; in short: as §1
Phytophthora capsici [21] = assay: Inhibition of spore germination of Phytophthora capsici KACC 40157 at 100 ug/mL measured 2 hr post dose; format: functional; settings: KACC 40157, 2 h
Botrytis cinerea [22] = assay: Antifungal activity against Botryotinia fuckeliana KACC 40573 measured 2 to 4 days post dose by two fold dilution method; format: functional; in short: as §1
Fusarium oxysporum [23] = assay: Antifungal activity against Fusarium oxysporum KACC 41083 assessed as inhibition of radial growth at 0.6 mg/disk incubated for 4 to 6 days by disk diffusion method; format: functional; in short: as §2
Phytophthora capsici [24] = assay: Inhibition of spore germination of Phytophthora capsici KACC 40157 at 250 ug/mL; format: functional; in short: as §3
Botrytis cinerea [25] = assay: Inhibition of spore germination of Botryotinia fuckeliana KACC 40573 at 100 to 500 ug/mL; format: functional; in short: as §3

| MIC (Fusarium oxysporum [2]) [µg/mL] | MIC (Sclerotinia sclerotiorum [13]) [µg/mL] | MIC (Phytophthora capsici [20]) [µg/mL] | Compound | inhibition at 100 µg/mL (Phytophthora capsici [1]) [%] | inhibition (INH) (Botrytis cinerea [3]) [%] | inhibition (INH) (Sclerotinia sclerotiorum [4]) [%] | inhibition at 25 µg/mL (Phytophthora capsici [5]) [%] | inhibition (INH) (Fusarium oxysporum [6]) [%] | inhibition (INH) (Sclerotinia sclerotiorum [7]) [%] | inhibition (Phytophthora capsici [8]) | inhibition (INH) (Fusarium oxysporum [9]) [%] | inhibition (Phytophthora capsici [10]) | inhibition (Botrytis cinerea [11]) | inhibition (INH) (Phytophthora capsici [12]) [%] | inhibition (INH) (Phytophthora capsici [14]) [%] | inhibition (INH) (Botrytis cinerea [15]) [%] | inhibition at 100 µg/mL (Phytophthora capsici [16]) [%] | inhibition at 500 µg/mL (Sclerotinia sclerotiorum [17]) [%] | inhibition (Fusarium oxysporum [18]) | inhibition (Sclerotinia sclerotiorum [19]) | other results |
| --- | --- | --- | --- | --- | --- | --- | --- | --- | --- | --- | --- | --- | --- | --- | --- | --- | --- | --- | --- | --- | --- |
| 250 (≈ 739 µM) | 50 (≈ 148 µM) | 25 (≈ 73.9 µM) | CC1(C)C=Cc2cc3c(cc2O1)OC[C@@]1(O)c2ccc(O)cc2O[C@@H]31 [GLYCEOLLIN II] | 100 | 22.1 | 61 | 50 | 27.4 | 48.2 | tde | 40 | Dose-dependent effect | Dose-dependent effect | 37.5 | 40.5 | 10.9 | 100 | 100 | Dose-dependent effect | Dose-dependent effect | inhibition at 100 µg/mL (Phytophthora capsici [21]): 95%; MIC (Botrytis cinerea [22]): 750 µg/mL (≈ 2220 µM); inhibition (INH) (Fusarium oxysporum [23]): 40.1%; inhibition at 250 µg/mL (Phytophthora capsici [24]): 100%; inhibition (INH) (Botrytis cinerea [25]): 40% |
| 250 (≈ 739 µM) | 50 (≈ 148 µM) | 25 (≈ 73.9 µM) | C=C(C)[C@@H]1Cc2cc3c(cc2O1)OC[C@@]1(O)c2ccc(O)cc2O[C@@H]31 [GLYCEOLLIN III] | 100 | 22.1 | 61 | 50 | 27.4 | 48.2 | tde | 40 | Dose-dependent effect | Dose-dependent effect | 37.5 | 40.5 | 10.9 | 100 | 100 | Dose-dependent effect | Dose-dependent effect | inhibition at 100 µg/mL (Phytophthora capsici [21]): 95%; MIC (Botrytis cinerea [22]): 750 µg/mL (≈ 2220 µM); inhibition (INH) (Fusarium oxysporum [23]): 40.1%; inhibition at 250 µg/mL (Phytophthora capsici [24]): 100%; inhibition (INH) (Botrytis cinerea [25]): 40% |
| 250 (≈ 739 µM) | 50 (≈ 148 µM) | 25 (≈ 73.9 µM) | CC1(C)C=Cc2c(ccc3c2OC[C@@]2(O)c4ccc(O)cc4O[C@@H]32)O1 [GLYCEOLLIN I] | 100 | 22.1 | 61 | 50 | 27.4 | 48.2 | tde | 40 | Dose-dependent effect | Dose-dependent effect | 37.5 | 40.5 | 10.9 | 100 | 100 | Dose-dependent effect | Dose-dependent effect | inhibition at 100 µg/mL (Phytophthora capsici [21]): 95%; MIC (Botrytis cinerea [22]): 750 µg/mL (≈ 2220 µM); inhibition (INH) (Fusarium oxysporum [23]): 40.1%; inhibition at 250 µg/mL (Phytophthora capsici [24]): 100%; inhibition (INH) (Botrytis cinerea [25]): 40% |
